Screening data deposited in PubChem BioAssay by several laboratories.
RanGTP-Imp inh = disruptors of Ran-importin-beta complex formation – biochemical, FRET, CFP-Ran, YFP-importin-beta, homogeneous, primary screen; cell-free CFP-Ran/YFP-importin-beta FRET ratio; inhibition, % (concentration not given with the values); 300,000 compounds, 1.1% hits;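 active means more than half of the replicate wells show a fall in the fluorescence ratio signal beyond about 16%, limit read from the data, passing the limit was not always enough; inconclusive means exactly half of the replicate wells pass the set limit; inactive means fewer than half of replicates pass the limit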;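 further: 0% = DMSO wells and 100% = Ran loaded with GDP instead of GTP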
PHOSPHO1 inh = PHOSPHO1 (human) inhibition; AID 1565; 290,000 compounds, 1.1% hits; inhibition, % at 13.3 µM; recombinant PHOSPHO1, absorbance phosphatase assay; Q8TCT1; in the data active means inhibition above about 60%
Runt-CBFb FRET = inhibitors of human RUNX1 Runt domain binding to CBFb; 220,000 compounds, 0.46% hits; AID 1496; inhibition, % at 20 µM; Cerulean-Runt/Venus-CBFb FRET ratio 530/480, 1 h;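 active means inhibition over about 50% at 20 µM in the single-dose screen, limit read from the data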;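 further: 0% = DMSO wells and 100% = excess unlabeled CBFb competitor control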
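Measured by: fluorescence energy transfer, 422 nm excitation, 530/480 nm emission; Assay system: Cerulean-Runt domain; Medium: Tris pH 7.5 buffer with BSA; Measure: loss of energy transfer signal; Controls: 5 µM unlabeled CBFb as full-inhibition high control; Incubation: protein complex preformed 1 h, compound exposure 1 h, room temperature, dark.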
Efa HMGR inh = E. faecalis class II HMG-CoA reductase inhibition; 190,000 compounds, 0.41% hits; purified E. faecalis HMGR, NADPH absorbance 340 nm kinetic; AID 1066; inhibition, % at 10 µM;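 active means inhibition above a set limit, the median over all tested compounds plus 3 SD, cut at about 9.5% in these data; inconclusive means no clear call, values can overlap the other calls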;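 further: enzyme runs in reverse so mevalonate oxidation gives rising NADPH absorbance; 0% = complete reaction with DMSO and 100% = background rate lacking mevalonate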
Runt-SMMHC FRET = Runt domain-CBFb-SMMHC interaction inhibition. 220,000 compounds, 0.74% hits. Cerulean-Runt/Venus-CBFb-SMMHC FRET ratio 530/480, 1 h. Q01196+Q13951. AID 1434. inhibition, % at 20 µM;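 active means mean inhibition across duplicate retests at 20 µM reaching about 50%, limit read from the data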;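 further: 0% = DMSO wells and 100% = wells with excess untagged CBFb-SMMHC; inhibitors lower the FRET ratio by blocking Runt binding to CBFb-SMMHC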
Wee1 degr inh = blocks degradation of human Wee1 kinase. P30291. reporter increase, % at 5 µM. HeLa Luc-Wee1K328M stability, luciferase luminescence; 100% = proteasome inhibitor MG132 effect. 220,000 compounds, 1.2% hits;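 active means activation above the mean of all tested compounds plus 3 SD, set per screening run, cut at about 8.8% in these data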;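 further: cells exposed to compound for 20 h before luminescence read; 0% = DMSO alone and 100% = MG132 at 30 µM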
* hit, by the source's call; ? = inconclusive; . = not tested or not shown. Sampled rows, rich in hits. Any-hit rate of the full collection: about 3.4%.

SMILES | RanGTP-Imp inh | PHOSPHO1 inh | Runt-CBFb FRET | Efa HMGR inh | Runt-SMMHC FRET | Wee1 degr inh
Cc1cc(N)n2ncc(-c3ccc(Cl)cc3)c2n1 | 1 | 29 | 0 | 11* | 5 | 0
CCn1c(=N)c(C(N)=O)cc2c(=O)n3cccc(C)c3nc21 | . | . | . | . | . | 5
Cc1c(C=O)c2ccccn2c1C(=O)c1cccs1 | 1 | -12 | 61* | -1 | 87* | -1
COc1ccc(/C=N/n2c(=S)n(C)c3ccccc32)cc1OC | -3 | 73* | 1 | -1 | 3 | 0
COc1ccccc1NC(C#N)c1ccccc1OCc1ccccc1 (stereo unspecified) | -2 | 7 | -4 | 0 | -2 | 11*
COCCNC(=O)CCn1nc(-c2ccc(C)cc2)ccc1=O | 1 | 42 | . | . | . | .
COc1ccc(C(=O)NNC(=S)NC(=O)c2ccco2)cc1 | -3 | 12 | 4 | -1 | -2 | 2
COC(=O)CCC(=O)Nc1sc(C)c(C)c1C(N)=O | 1 | 90* | 46 | -2 | 8 | 2
CCOc1ccc(NS(=O)(=O)c2ccc(C(=O)NNC(=O)c3ccccc3O)cc2)cc1 | 1 | . | . | . | . | .
Cc1cc(C(=O)COc2ccccc2C(N)=O)c(C)n1C | 2 | 24 | 0 | -3 | -5 | 1
COc1ccc(OC)c(CC(NC(C)=O)C(=O)NC2CCN(c3cc(C)nc4ncnn34)CC2)c1 (stereo unspecified) | 2 | 26 | -2 | 9.7* | -2 | -1
CCN(CC(=O)Nc1ccc2c(c1)OCCO2)C(=O)/C=C/c1ccc(OC)cc1OC | 0 | 62* | . | . | . | .
CC[N+](CC)(CCCCS(=O)(=O)[O-])CCNP1(=O)C=C(c2ccccc2)OC(c2ccccc2)=C1 | -3 | 20 | -2 | -6 | 2 | 1
CCOC(=O)CN1NC2(CCCCCCC2)NC1=S | 4 | 8 | 32 | . | 0 | 0
COc1ccc(NC(=O)c2ccc(NC(=O)c3cccs3)cc2)cc1 | 3 | 48 | . | . | . | .
COc1cccc(/C=N/NC(=O)CO/N=C(\C)c2cccs2)c1OC | -1 | 30 | 0 | -2 | 1 | 10*
C=CCNC(=O)/C(=C/c1cccc([N+](=O)[O-])c1)NC(=O)c1ccccc1 | . | 12 | 0 | 1 | 5 | 0
CCN(CC)c1ccc(C2NCC(c3ccc([N+](=O)[O-])cc3)O2)cc1 (stereo unspecified) | 6 | 6 | -1 | 0 | 0 | -2
CCOC(=O)c1nnn(-c2ccc(OC)cc2)c1N | . | 22 | 1 | 15* | 4 | 5
CCOCC(=O)Nc1cc(S(=O)(=O)N2CCOCC2)ccc1N1CCCCC1 | -10 | 75* | 7 | 0 | 44 | 3
Cc1ccc(C(=O)CSc2nnc(-c3ccc4[nH]c(C)c(C)c4c3)o2)cc1C | -1 | 74* | -1 | -5 | -2 | -3
CCOc1ccc(OCCOC(=O)C2CCN(S(=O)(=O)c3ccc(C)c(C)c3)CC2)cc1 | 2 | . | . | . | . | .
COc1ccccc1NS(=O)(=O)c1cc(C(=O)N2CCN(C/C=C/c3ccccc3)CC2)ccc1C | -2 | 30 | . | . | . | .
Cc1ccc2nc3c(cc(C(=O)NCc4ccco4)c(=N)n3Cc3ccco3)c(=O)n2c1 | 89* | -19 | . | -5 | . | -2
CC1(C)c2ssc(=S)c2-c2ccccc2N1C(=O)c1ccco1 | -6 | 29 | 122* | -3 | -2 | 0
SMILES | RanGTP-Imp inh | PHOSPHO1 inh | Runt-CBFb FRET | Efa HMGR inh | Runt-SMMHC FRET | Wee1 degr inh
Cc1cc(=O)n2ccccc2c1C#N | 0 | 2 | 8 | -5 | 13 | 1
C[C@@H]1CN=C2N(CCNC(=O)CCC3CCCCC3)[C@H](Cc3ccc(O)cc3)CN21 | -2 | 9 | 3 | 0 | 5 | -2
CN(CCC#N)c1ccc(/C=C(\C#N)c2ccccn2)cc1 | -27 | -6 | 4 | 0 | 79* | 1
CSc1cccc(CN2CCN(Cc3ccccc3)C(CCO)C2)c1 (stereo unspecified) | -4 | 47 | 1 | -9 | -4 | -1
N#Cc1ccccc1OCCCN1CCC(Cc2ccccc2)CC1 | -2 | . | . | . | . | .
Cc1cc2nc(=O)c(/C=C3\C=Nc4ccccc43)c(N)n2o1 | 47* | 18 | -5 | . | -45 | 6
CCOC(=O)c1cc(-c2csc(N/N=C/c3ccccc3Cl)n2)on1 | 42* | 2 | 7 | . | 16 | 0
O=C(Nc1ccccc1)Nc1nnc(-c2ccccc2)o1 | -5 | 4 | 0 | 4 | -10 | -1
